Measurements from different studies.
Each line is one published result; the experiments were not run side by side. ≈ marks a conversion by molar mass, not a printed value.

`FC(F)(F)c1cc(Nc2ncnc3ccc(-c4cccc(N5CCOCC5)c4)cc23)ccc1Cl` gave a thermodynamic solubility of < 0.7 µM (aqueous buffer; pH 7.4, 25 °C).
For `Cc1ccccc1CN1C(=O)C2=C(CCN(Cc3ccccc3)C2)N2CCN=C12`, the solubility was 98600 µg/mL (≈ 255 mM) (shake flask; aqueous buffer; pH 4.5).
For `N#Cc1ccc(C[C@H](Nc2nnc(-c3ccc(F)cc3)s2)C(=O)N2CCc3ccccc32)cc1`, the kinetic solubility was 4.5 µM (≈ 2.11 µg/mL) (aqueous buffer; 2 h, pH 7.4, 37 °C).
`O=[N+]([O-])c1ccc(Nc2ncnc3ccc(-c4cccc(N5CCOCC5)c4)cc23)cc1C(F)(F)F` has a thermodynamic solubility of < 0.4 µM (aqueous buffer; pH 7.4, 25 °C).
With `O=C(Nc1ccc(OC(F)(F)F)cc1)N[C@H]1CC[C@H](Oc2ccc(C(=O)O)cc2)CC1` the solubility was 0.0023 µg/mL (≈ 5.25e-06 mM) (simulated gastric fluid; 15 min, pH 1, 37 °C, acidic).
For `Fc1ccccc1Nc1nc(-c2ccncc2)nc2c1CNCC2`, the kinetic solubility was > 250 µM (PBS; 24 h, pH 7.4).
`CCCCCCCCCCCCCCCC(=O)NCCO` gave a thermodynamic solubility of < 16 µg/mL (aqueous buffer; 12 h, pH 6.8, 37 °C).
With `CCN(CC)CCNC(=O)c1cc(S(C)(=O)=O)cnc1OC` the kinetic solubility was 393 µM (≈ 129 µg/mL) (PBS; 2 h, pH 7.4, 25 °C).
`N#Cc1ccc(C[C@H](Nc2c(Nc3ccc(Br)cc3)c(=O)c2=O)C(=O)N2CCc3ccccc32)cc1` gave a kinetic solubility of 9.2 µM (≈ 4.98 µg/mL) (aqueous buffer; 2 h, pH 7.4, 37 °C).
For `CCCCCCCCCCCCCCCC(=O)NCCOC(=O)C[C@@H](CN)CC(C)C`, the thermodynamic solubility was 3780 µg/mL (aqueous buffer; 12 h, pH 6.8, 37 °C).
With `Cc1nccn1CC1CCc2c(c3ccccc3n2C)C1=O` (stereo not drawn) the kinetic solubility was 110 µM (≈ 32.3 µg/mL) (PBS; 2 h, pH 7.4, 25 °C).
For `N#Cc1ccc(C[C@@H](Nc2c(Nc3ccc(F)cc3)c(=O)c2=O)C(=O)N2CCc3ccccc32)cc1`, the kinetic solubility was 11.8 µM (≈ 5.67 µg/mL) (aqueous buffer; 2 h, pH 7.4, 37 °C).
`Clc1ccc(Nc2ncnc3ccc(-c4cccc(N5CCOCC5)c4)cc23)cc1` has a thermodynamic solubility of < 0.4 µM (aqueous buffer; pH 7.4, 25 °C).
The kinetic solubility of `Cc1ccc(-c2nnc(N[C@@H](Cc3ccc(C#N)cc3)C(=O)N3CCc4ccccc43)o2)cc1` is reported as 5.4 µM (≈ 2.43 µg/mL) (aqueous buffer; 2 h, pH 7.4, 37 °C).
`C=CCn1c(=O)c2cnc(Nc3ccc(N4CCN(C)CC4)cc3)nc2n1-c1ccc2c(n1)[C@@](O)(CC)CC2` has a thermodynamic solubility of 2130 µM (PBS; pH 7.4).
